Results from ChEMBL document CHEMBL4715736, “Identification of anticancer agents based on the thieno[2,3-b]pyridine and 1H-pyrazole molecular scaffolds” (2016).

The compounds below were run on NCI-H522 (assay: Growth inhibition of human NCI-H522 cells assessed as cell growth at 0.01 uM incubated for 48 hrs by sulforhodamine B assay relative to control). Conditions: read-out: Activity.
Type: functional
In the case of `CCc1ccccc1NC(=O)c1sc2nc3c(cc2c1N)C(=O)CCC3`, the growth at 0.01 µM is reported as 106%.

What follows are compounds tested on COLO 205 (assay: Growth inhibition of human COLO 205 cells assessed as cell growth at 0.01 uM incubated for 48 hrs by sulforhodamine B assay relative to control). Conditions: read-out: Activity.
Type: functional
Procedure, shortened: (§1)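 NCI Developmental Therapeutics Program NCI60 panel. Compounds that were active in the 10 µM one-dose screen went on to dose–response testing. Growth at each concentration is expressed relative to untreated control (100%). GI50 (concentration giving 50% of maximal inhibition of proliferation) and TGI (concentration giving total growth inhibition) were derived from the curves.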
For `CCc1ccccc1NC(=O)c1sc2nc3c(cc2c1N)C(=O)CCC3`, the growth at 0.01 µM was 102%.

What follows are compounds tested on Malme-3M (assay: Growth inhibition of human Malme-3M cells assessed as cell growth at 0.01 uM incubated for 48 hrs by sulforhodamine B assay relative to control). Conditions: read-out: Activity.
Type: functional
For `CCc1ccccc1NC(=O)c1sc2nc3c(cc2c1N)C(=O)CCC3`, the growth at 0.01 µM was 100%.

These compounds were tested on UACC-257 (assay: Growth inhibition of human UACC-257 cells assessed as cell growth at 0.01 uM incubated for 48 hrs by sulforhodamine B assay relative to control). Conditions: read-out: Activity.
Type: functional
With `CCc1ccccc1NC(=O)c1sc2nc3c(cc2c1N)C(=O)CCC3` the growth at 0.01 µM was 93%.

The compounds below were run on ACHN (assay: Growth inhibition of human ACHN cells assessed as cell growth at 0.01 uM incubated for 48 hrs by sulforhodamine B assay relative to control). Conditions: read-out: Activity.
Type: functional
For `CCc1ccccc1NC(=O)c1sc2nc3c(cc2c1N)C(=O)CCC3`, the growth at 0.01 µM was 93%.

These compounds were tested on RXF 393 (assay: Growth inhibition of human RXF 393 cells assessed as cell growth at 0.01 uM incubated for 48 hrs by sulforhodamine B assay relative to control). Conditions: read-out: Activity.
Type: functional
`CCc1ccccc1NC(=O)c1sc2nc3c(cc2c1N)C(=O)CCC3` gave a growth at 0.01 µM of 94%.

Each compound was assayed on MDA-MB-231 (assay: Growth inhibition of human MDA-MB-231 cells assessed as cell growth at 0.01 uM incubated for 48 hrs by sulforhodamine B assay relative to control). Conditions: read-out: Activity.
Type: functional
For `CCc1ccccc1NC(=O)c1sc2nc3c(cc2c1N)C(=O)CCC3`, the growth at 0.01 µM was 97%.

The compounds below were run on T47D (assay: Growth inhibition of human T47D cells assessed as cell growth at 0.01 uM incubated for 48 hrs by sulforhodamine B assay relative to control). Conditions: read-out: Activity.
Type: functional
Compound `CCc1ccccc1NC(=O)c1sc2nc3c(cc2c1N)C(=O)CCC3` has a growth at 0.01 µM of 99%.

These compounds were tested on K562 (assay: Growth inhibition of human K562 cells assessed as cell growth at 0.1 uM incubated for 48 hrs by sulforhodamine B assay relative to control). Conditions: read-out: Activity.
Type: functional
Compound `CCc1ccccc1NC(=O)c1sc2nc3c(cc2c1N)C(=O)CCC3` has a growth at 0.1 µM of 63%.

Each compound was assayed on HOP-62 (assay: Growth inhibition of human HOP-62 cells assessed as cell growth at 0.1 uM incubated for 48 hrs by sulforhodamine B assay relative to control). Conditions: read-out: Activity.
Type: functional
With `CCc1ccccc1NC(=O)c1sc2nc3c(cc2c1N)C(=O)CCC3` the growth at 0.1 µM was 82%.

Each compound was assayed on SK-MEL-2 (assay: Growth inhibition of human SK-MEL-2 cells assessed as cell growth at 0.1 uM incubated for 48 hrs by sulforhodamine B assay relative to control). Conditions: read-out: Activity.
Type: functional
Compound `CCc1ccccc1NC(=O)c1sc2nc3c(cc2c1N)C(=O)CCC3` has a growth at 0.1 µM of 104%.

What follows are compounds tested on IGROV-1 (assay: Growth inhibition of human IGROV-1 cells assessed as cell growth at 0.1 uM incubated for 48 hrs by sulforhodamine B assay relative to control). Conditions: read-out: Activity.
Type: functional
Work on `CCc1ccccc1NC(=O)c1sc2nc3c(cc2c1N)C(=O)CCC3` yielded a growth at 0.1 µM of 102%.

These compounds were tested on OVCAR-8 (assay: Growth inhibition of human OVCAR-8 cells assessed as cell growth at 0.1 uM incubated for 48 hrs by sulforhodamine B assay relative to control). Conditions: read-out: Activity.
Type: functional
With `CCc1ccccc1NC(=O)c1sc2nc3c(cc2c1N)C(=O)CCC3` the growth at 0.1 µM was 97%.

What follows are compounds tested on BT-549 (assay: Growth inhibition of human BT-549 cells assessed as cell growth at 0.1 uM incubated for 48 hrs by sulforhodamine B assay relative to control). Conditions: read-out: Activity.
Type: functional
`CCc1ccccc1NC(=O)c1sc2nc3c(cc2c1N)C(=O)CCC3` was tested, and the growth at 0.1 µM was 101%.

What follows are compounds tested on RPMI-8226 (assay: Growth inhibition of human RPMI-8226 cells assessed as cell growth at 1 uM incubated for 48 hrs by sulforhodamine B assay relative to control). Conditions: read-out: Activity.
Type: functional
Compound `CCc1ccccc1NC(=O)c1sc2nc3c(cc2c1N)C(=O)CCC3` has a growth at 1 µM of 41%.

The compounds below were run on HOP-62 (assay: Growth inhibition of human HOP-62 cells assessed as cell growth at 1 uM incubated for 48 hrs by sulforhodamine B assay relative to control). Conditions: read-out: Activity.
Type: functional
`CCc1ccccc1NC(=O)c1sc2nc3c(cc2c1N)C(=O)CCC3` was tested, and the growth at 1 µM was 33%.

Each compound was assayed on MDA-MB-435 (assay: Growth inhibition of human MDA-MB-435 cells assessed as cell growth at 1 uM incubated for 48 hrs by sulforhodamine B assay relative to control). Conditions: read-out: Activity.
Type: functional
`CCc1ccccc1NC(=O)c1sc2nc3c(cc2c1N)C(=O)CCC3` was tested, and the growth at 1 µM was -53%.

Each compound was assayed on UACC-257 (assay: Growth inhibition of human UACC-257 cells assessed as cell growth at 1 uM incubated for 48 hrs by sulforhodamine B assay relative to control). Conditions: read-out: Activity.
Type: functional
Compound `CCc1ccccc1NC(=O)c1sc2nc3c(cc2c1N)C(=O)CCC3` has a growth at 1 µM of 52%.

These compounds were tested on ACHN (assay: Growth inhibition of human ACHN cells assessed as cell growth at 1 uM incubated for 48 hrs by sulforhodamine B assay relative to control). Conditions: read-out: Activity.
Type: functional
`CCc1ccccc1NC(=O)c1sc2nc3c(cc2c1N)C(=O)CCC3` gave a growth at 1 µM of 43%.

These compounds were tested on MDA-MB-468 (assay: Growth inhibition of human MDA-MB-468 cells assessed as cell growth at 1 uM incubated for 48 hrs by sulforhodamine B assay relative to control). Conditions: read-out: Activity.
Type: functional
Compound `CCc1ccccc1NC(=O)c1sc2nc3c(cc2c1N)C(=O)CCC3` has a growth at 1 µM of -4%.

The compounds below were run on NCI-H460 (assay: Growth inhibition of human NCI-H460 cells assessed as cell growth at 100 uM incubated for 48 hrs by sulforhodamine B assay relative to control). Conditions: read-out: Activity.
Type: functional
Compound `CCc1ccccc1NC(=O)c1sc2nc3c(cc2c1N)C(=O)CCC3` has a growth at 100 µM of 3%.

What follows are compounds tested on COLO 205 (assay: Growth inhibition of human COLO 205 cells assessed as cell growth at 100 uM incubated for 48 hrs by sulforhodamine B assay relative to control). Conditions: read-out: Activity.
Type: functional
Procedure, shortened: as §1
`CCc1ccccc1NC(=O)c1sc2nc3c(cc2c1N)C(=O)CCC3` showed a growth at 100 µM of -72%.
